Sampled rows, rich in hits. Any-hit rate of the full collection: about 9.2%.
HUVEC inhibit: inhibitors of HUVEC proliferation, primary screen, cell-based, 384-well; CellTiter-Glo luminescence, 72 h; hits give low values; viability, % at 10 µM (by protocol); hit rate 1.1% among 86,000;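 active = viability at or below 30%; inactive = viability above 30%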;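 note: 100% = median luminescence of DMSO-only cell control wells on each plate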
H69AR inhibit: proliferation blockers of H69AR lung cancer cells, primary screen, cell-based, human, 86K library | viability, % at 10 µM | hit rate 6% among 85,000 | AID 598, 2007 | H69AR lung tumor viability, ATP luminescence, 72 h; hits give low values;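 active = viability at or below 40%; inactive = viability above 40%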;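 note: multidrug resistant small cell line overexpressing MRP-1 efflux transporter; 100% = mean luminescence of untreated control wells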
ERb coact inh: inhibitors of ERβ-SRC1 coactivator interaction, primary screen, biochemical, TR-FRET, ERβ LBD, SRC-1 peptide | Estrogen receptor beta (Homo sapiens), Q92731 | TR-FRET ER-beta LBD / SRC1-Cy5 peptide binding; receptor agonist-loaded with 1 µM estradiol | inhibition, % at 25.6 µM | hit rate 1.3% among 86,000;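 active = compounds whose percent inhibition of the receptor-coactivator binding signal exceeds about 50% in the single-dose screen, limit read from the data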;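 note: 0% = receptor plus peptide wells without compound and 100% = peptide-only wells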
ERa SRC1 inh: ERα–SRC-1 coactivator interaction inhibitors, primary screen, biochemical, TR-FRET, ERα LBD, estradiol-bound; Estrogen receptor (Homo sapiens), P03372; TR-FRET ER-alpha LBD / SRC-1 peptide; inhibition, % at 25.6 µM; hit rate 1.7% among 86,000; in the data active = inhibition above about 50%;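 note: 0% = receptor plus peptide control and 100% = peptide only without receptor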
Target sequence (P03372 whole entry, looked up, the tested form may be a part): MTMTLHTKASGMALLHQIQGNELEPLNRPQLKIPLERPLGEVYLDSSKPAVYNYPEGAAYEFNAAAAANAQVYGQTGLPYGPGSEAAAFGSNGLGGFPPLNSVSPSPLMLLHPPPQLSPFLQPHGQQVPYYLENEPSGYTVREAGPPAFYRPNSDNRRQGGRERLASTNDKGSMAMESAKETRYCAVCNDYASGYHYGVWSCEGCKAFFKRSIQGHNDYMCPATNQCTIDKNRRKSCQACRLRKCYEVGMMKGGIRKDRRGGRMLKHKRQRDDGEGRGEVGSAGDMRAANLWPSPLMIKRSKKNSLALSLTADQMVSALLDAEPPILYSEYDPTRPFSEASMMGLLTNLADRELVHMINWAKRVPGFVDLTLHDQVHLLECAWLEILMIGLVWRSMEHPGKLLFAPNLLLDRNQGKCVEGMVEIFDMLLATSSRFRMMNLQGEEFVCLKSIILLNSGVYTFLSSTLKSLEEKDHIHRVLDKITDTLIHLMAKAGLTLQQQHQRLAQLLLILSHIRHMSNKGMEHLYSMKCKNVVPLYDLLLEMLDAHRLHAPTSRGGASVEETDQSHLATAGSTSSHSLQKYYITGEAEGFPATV
Lung fibro prol: antiproliferative effect on LL 47 fibroblasts – human, LL 47 cells, CellTiter-Glo luminescence, primary screen | viability, % at 10 µM | LL 47 human lung fibroblast viability, ATP luminescence; hits give low values | hit rate 1.1% among 85,000;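 active = viability at or below 50% in the single dose screen; inactive = viability above 50%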;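 note: compound exposure lasted 72 h before the ATP readout; 100% = median luminescence of untreated cell-only wells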
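material = human LL 47 lung fibroblast cells | dosing = compounds added from tenfold dosing solution, 0.1% DMSO final | timing = overnight cell rest, 72 h compound treatment at 37 °C | measured by = CellTiter-Glo luminescence measuring cellular ATP | evaluation = % viability versus median cells-only luminescence | control set = cell-only wells, no compound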
ERa coact pot: enhancers of ERα–SRC-1 coactivator binding, primary screen, biochemical, TR-FRET, ERα LBD, low estradiol; TR-FRET ERalpha-LBD/SRC-Cy5 coactivator binding, 2 h; 100 = basal binding, no effect; coactivator binding (% of control), % at 25.6 µM; Estrogen receptor (Homo sapiens), P03372; hit rate 1.3% among 86,000; AID 639, 2007; in the data active = activity above about 200%;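 note: binding measured in presence of low estradiol as agonist stimulus; 0% = peptide alone without receptor and 100% = receptor with peptide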
* = called active by the depositor; . = no result shown; + = active, no number; [ ] = another dose, or the depositor's remark.

SMILES	HUVEC inhibit	H69AR inhibit	ERb coact inh	ERa SRC1 inh	Lung fibro prol	ERa coact pot
COc1ccccc1NC(=O)COc1ccc(C(=O)OCC(=O)N2CCCC2=O)cc1OC	88	92	12	-5	96	349*[fluorescence artefact?]
CN(C)CCNC(=O)C(C(=O)c1ccc(F)cc1)n1ccccc1=O (configuration not stated)	108	84	-9	3	105	111
COC(=O)CSc1ncnc2c1sc1nc(N3CCOCC3)c3c(c12)CCCC3	87	83	36	12	99	391*[fluorescence artefact?]
O=C(OCn1nnc2ccccc2c1=O)C1CCN(S(=O)(=O)c2cccs2)CC1	99	97	0	-4	97	121
CCCc1[nH]n(-c2nc3ccccc3s2)c(=O)c1C=NCC(C)C	99	58	-7	-3	86	102
COc1ccc(CCNC(=O)c2cc(-c3cc(C)c(C)cc3O)n[nH]2)cc1OC	94	29*	5	13	101	128
COc1ccccc1NC(=O)CSC(N)=O	56	28*	-13	2	89	98
COC(=O)c1ccccc1NC(=O)CNC(=O)c1ccco1	96	103	-5	-11	106	118
c1cncc(-c2nc(-c3cccs3)cs2)c1	84	75	-4	-5	92	103
CCC(c1nnnn1CCOC)N(Cc1ccc(C)cc1)Cc1cc2cc(OC)ccc2[nH]c1=O (configuration not stated)	85	86	-1	-1	91	172
COc1ccc(Cc2nc(C(=O)Nc3ccc(Cl)cc3)cs2)cc1	21*	100	-5	-4	112	104
CCOC(=O)CSc1nc2ccccc2c(=O)n1Cc1ccco1	92	93	15	-3	91	96
C=CCOc1ccccc1CN1CCSCC1	103	56	-1	-6	.	108
COC(=O)c1sccc1NC(=O)c1ccoc1C	104	76	12	0	106	104
CCCOc1ccc(N)cc1N	85	77	99*[fluorescence artefact?]	99*[fluorescence artefact?]	107	-3
N#Cc1nc(-c2ccc(OCc3ccccc3)cc2)oc1NCCCn1ccnc1	5.8*	6.5*	9	-1	92	98
CSc1nc(NCc2ccco2)c2ccccc2n1	65	99	4	54*	97	98
COc1ccc2cc(CN(CCCN3CCOCC3)Cc3nnnn3C3CCCC3)c(=O)[nH]c2c1	92	75	-10	-10	88	261*[fluorescence artefact?]
c1cc(Nc2ncnc3sccc23)cc(-c2nnc3n2CCCCC3)c1	82	81	22	14	93	83
Cc1ccc(-n2nc3c(c2NC(=O)c2ccc(S(=O)(=O)N4CCOCC4)cc2)CSC3)c(C)c1	94	73	-2	-3	95	123
CCN(CC)c1ccc(NC(=O)c2cnc3ccccn3c2=O)c(C)c1	66	81	-1	-41	98	629*[fluorescence artefact?]
O=c1c2cccc3c(N4CCOCC4)ccc(c32)c2nc3ccccc3n12	50	28*	3	5	93	190
CCOc1cc(C)c(Cl)cc1S(=O)(=O)NCc1ccc2c(c1)OCO2	81	22*	-13	-24	97	110
Cc1nc2c(C(=O)NCCC(C)C)c[nH]n2c(=O)c1Cc1ccccc1F	12*	46	1	13	102	35
CNC(=O)CN(c1ccc(F)cc1)S(=O)(=O)c1cc(C)ccc1OC	105	103	3	-9	97	115
Cc1ccc(S(=O)(=O)N(CCC(=O)O)Cc2ccc(Cl)cc2)cc1	86	94	5	2	95	128
CSc1nc(N)nc(SCCS(=O)(=O)c2ccc(Cl)cc2)c1C#N	72	2.5*	-1	-5	88	140
CCCOc1ccccc1NC(=O)c1ccc(N)cc1	95	78	-8	-6	112	104

Screens as filed in PubChem.
